ChEMBL document CHEMBL1649498, “Pharmacological exploitation of an off-target antibacterial effect of the cyclooxygenase-2 inhibitor celecoxib against Francisella tularensis” (Antimicrob Agents Chemother, 2009)
Values after ≈ are worked out from the molar mass of the structure shown. Active and inactive are the calls of the source. The calls are words filed in the database; no cut-off is given here.

What was measured:
Francisella tularensis [1] = test: Antibacterial activity against Francisella tularensis LVS infected in mouse RAW264.7 cells after 48 hrs by broth microdilution method; format: functional
Francisella novicida [2] = test: Antibacterial activity against Francisella novicida infected in mouse RAW264.7 cells at 64 ug/ml after 24 hrs by broth microdilution method; format: functional, cell-based; details: Francisella tularensis subsp. novicida
How it was run: (§1)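 F. novicida U112 grown overnight on chocolate agar, suspended in PBS and diluted to 5 × 10⁵ CFU/ml in TSB with 0.025% iron(III) pyrophosphate and 0.1% cysteine HCl. CLSI broth microdilution in triplicate, 1 to 64 μg/ml, 37°C for 24 h. MIC was the lowest concentration with no visible growth.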

Francisella novicida [3] = test: Antibacterial activity against Francisella novicida infected in mouse RAW264.7 cells after 24 hrs by broth microdilution method; format: functional, Francisella tularensis subsp. novicida; details: Francisella tularensis; how it was run: as §1
Francisella tularensis [4] = test: Antibacterial activity against Francisella tularensis LVS infected in mouse RAW264.7 cells at 64 ug/ml after 48 hrs by broth microdilution method; format: functional, cell-based
RAW264.7 = test: Cytotoxicity against mouse RAW264.7 cells after 8 hrs by MTT assay; format: cell-based; details: RAW264.7, 8 h
How it was run: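 RAW 264.7 cells at 2.5 × 10⁴/well, at least 6 wells per group, left overnight. Treated in 5% FBS DMEM with agents in DMSO (0.1% final) for 8 h. Then 0.5 mg/ml MTT for 1 h at 37°C, dye dissolved in DMSO, A570 read. Viability taken as % of vehicle control; IC50 from the dose-response.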

[5] = Selectivity index, ratio of IC50 for mouse RAW264.7 cells to MIC for Francisella novicida; format: functional
Salmonella typhimurium = test: Antibacterial activity against Salmonella enterica serovar Typhimurium ATCC 14028 infected in mouse RAW264.7 cells at 64 ug/ml after 24 to 48 hrs by broth microdilution method; format: functional, organism-based; details: Salmonella enterica subsp. enterica serovar Typhimurium
Escherichia coli = test: Antibacterial activity against Escherichia coli ATCC 25922 infected in mouse RAW264.7 cells at 64 ug/ml after 24 to 48 hrs by broth microdilution method; format: functional, organism-based
Francisella tularensis [6] = test: Antibacterial activity against Francisella tularensis SchuS4 infected in mouse RAW264.7 cells at 64 ug/ml after 24 hrs by broth microdilution method; format: functional, cell-based
Francisella tularensis [7] = test: Antibacterial activity against Francisella tularensis SchuS4 infected in mouse RAW264.7 cells after 24 hrs by broth microdilution method; format: functional; details: SchuS4, 24 h
Francisella novicida [8] = test: Antibacterial activity against Francisella novicida infected in mouse RAW264.7 cells at 64 ug/ml after 24 hrs by broth microdilution method in presence of 10% human serum albumin; format: functional, cell-based; details: Francisella tularensis subsp. novicida
Francisella novicida [9] = test: Antibacterial activity against Francisella novicida infected in mouse RAW264.7 cells at 64 ug/ml after 24 hrs by broth microdilution method in presence of 50% human serum albumin; format: functional, cell-based; details: Francisella tularensis subsp. novicida
Francisella novicida [10] = test: Antibacterial activity against Francisella novicida infected in mouse RAW264.7 cells at 64 ug/ml after 24 hrs by broth microdilution method in presence of 80% human serum albumin; format: functional, cell-based; details: Francisella tularensis subsp. novicida
Francisella novicida [11] = test: Antibacterial activity against Francisella novicida infected in mouse RAW264.7 cells at 64 ug/ml after 24 hrs by broth microdilution method in presence of 80% fetal bovine serum; format: functional, cell-based; details: Francisella tularensis subsp. novicida
How it was run: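 Broth contained 0, 10, 50 or 80% human AB serum (not albumin) or FBS to probe protein binding. NE means no effect at 64 μg/ml.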

Francisella tularensis [12] = test: Antibacterial activity against Francisella tularensis SchuS4 infected in human THP1 cells at 4 ug/ml after 24 hrs by broth microdilution method; format: functional, cell-based; details: THP-1

SMILES | MIC (Francisella tularensis [1]) | Activity (Francisella novicida [2]) | MIC (Francisella novicida [3]) | Activity (Francisella tularensis [4]) | further results
Nc1ccc(-n2nc(C(F)(F)F)cc2-c2ccc(-c3cc(Cl)c(Cl)cc3Cl)cc2)cc1 | 4 µg/mL (≈ 8.29 µM) | inactive |  |  | 
Nc1ccc(-n2nc(C(F)(F)F)cc2-c2cccc3ccccc23)cc1 | 8 µg/mL (≈ 22.6 µM) |  | 16 µg/mL (≈ 45.3 µM) |  | 
CS(=O)(=O)c1ccc(-n2nc(C(F)(F)F)cc2-c2ccc(F)cc2)cc1 |  | inactive |  | inactive | 
CCCCc1ccc(-c2cc(C(F)(F)F)nn2-c2ccc(C(N)=O)cc2)cc1 | 8 µg/mL (≈ 20.7 µM) |  | 16 µg/mL (≈ 41.3 µM) |  | 
NS(=O)(=O)c1ccc(-n2nc(C(F)(F)F)cc2-c2cccc3ccccc23)cc1 | 8 µg/mL (≈ 19.2 µM) |  | 16 µg/mL (≈ 38.3 µM) |  | 
NS(=O)(=O)c1ccc(-n2nc(C(F)(F)F)cc2-c2ccc(-c3cc(Cl)c(Cl)cc3Cl)cc2)cc1 | 1 µg/mL (≈ 1.83 µM) |  | 2 µg/mL (≈ 3.66 µM) |  | IC50 (RAW264.7): 2.4 µg/mL (≈ 4.39 µM); Ratio [5]: 1.2
NC(=O)c1ccc(-n2nc(C(F)(F)F)cc2-c2ccc(-c3cc(Cl)cc(Cl)c3)cc2)cc1 | 4 µg/mL (≈ 8.4 µM) |  | 16 µg/mL (≈ 33.6 µM) |  | 
NC(=O)c1ccc(-n2nc(C(F)(F)F)cc2-c2c3ccccc3cc3ccccc23)cc1 | 16 µg/mL (≈ 37.1 µM) |  | 16 µg/mL (≈ 37.1 µM) |  | 
Nc1ccc(-n2nc(C(F)(F)F)cc2-c2ccc(-c3ccccc3)cc2)cc1 | 4 µg/mL (≈ 10.5 µM) |  | 4 µg/mL (≈ 10.5 µM) |  | IC50 (RAW264.7): 15 µg/mL (≈ 39.5 µM); Ratio [5]: 3.8
CS(=O)(=O)c1ccc(C2=C(c3ccccc3)C(=O)OC2)cc1 [ROFECOXIB] |  | inactive |  | inactive | Activity (Salmonella typhimurium): inactive; Activity (Escherichia coli): inactive; Activity (Francisella tularensis [6]): inactive
FC(F)(F)c1cc(-c2ccc3ccc4ccccc4c3c2)n(-c2ccccc2)n1 |  | inactive |  | inactive | 
Cc1ccc(-c2ccc(-c3cc(C(F)(F)F)nn3-c3ccc(S(C)(=O)=O)cc3)cc2)cc1 |  | inactive |  | inactive | 
NC(=O)c1ccc(-n2nc(C(F)(F)F)cc2-c2ccc(-c3ccc(C(F)(F)F)cc3)cc2)cc1 |  | inactive |  | inactive | 
NS(=O)(=O)c1ccc(-n2nc(C(F)(F)F)cc2-c2ccc(-c3ccc(Cl)cc3)cc2)cc1 | 4 µg/mL (≈ 8.37 µM) |  | 4 µg/mL (≈ 8.37 µM) |  | IC50 (RAW264.7): 4.8 µg/mL (≈ 10 µM); Ratio [5]: 1.2
Cc1ccc(-c2cc(C(F)(F)F)nn2-c2ccc(S(N)(=O)=O)cc2)cc1 [CELECOXIB] | 16 µg/mL (≈ 42 µM) |  | 32 µg/mL (≈ 83.9 µM) |  | MIC (Francisella tularensis [7]): 16 µg/mL (≈ 42 µM); Activity (Salmonella typhimurium): inactive; Activity (Escherichia coli): inactive; IC50 (RAW264.7): 17 µg/mL (≈ 44.6 µM); Ratio [5]: 0.5; Activity (Francisella novicida [8]): inactive; Activity (Francisella novicida [9]): inactive; Activity (Francisella novicida [10]): inactive; Activity (Francisella novicida [11]): inactive; Activity (Francisella tularensis [12]): inactive
Nc1ccc(-n2nc(C(F)(F)F)cc2-c2ccc(-c3ccc(Br)cc3)cc2)cc1 | 4 µg/mL (≈ 8.73 µM) |  | 4 µg/mL (≈ 8.73 µM) |  | Activity (Francisella tularensis [6]): Active; IC50 (RAW264.7): 46 µg/mL (≈ 100 µM); Ratio [5]: 11.5
Cc1cc(C)cc(-c2ccc(-c3cc(C(F)(F)F)nn3-c3ccc(C(N)=O)cc3)cc2)c1 |  | inactive |  | inactive | 
Cc1ccc(-c2ccc(-c3cc(C(F)(F)F)nn3-c3ccc(C(N)=O)cc3)cc2)cc1 | 8 µg/mL (≈ 19 µM) |  | 8 µg/mL (≈ 19 µM) |  | 
CCCCc1ccc(-c2ccc(-c3cc(C(F)(F)F)nn3-c3ccc(C(N)=O)cc3)cc2)cc1 |  | inactive |  | inactive | 
NC(=O)c1ccc(-n2nc(C(F)(F)F)cc2-c2ccc(-c3ccc(Cl)cc3)cc2)cc1 | 2 µg/mL (≈ 4.53 µM) |  | 4 µg/mL (≈ 9.05 µM) |  | IC50 (RAW264.7): 9 µg/mL (≈ 20.4 µM); Ratio [5]: 2.3
CC(C)(C)c1ccc(-c2ccc(-c3cc(C(F)(F)F)nn3-c3ccc(C(N)=O)cc3)cc2)cc1 |  | inactive |  | inactive | 
COc1ccc2cc(-c3cc(C(F)(F)F)nn3-c3ccc(N)cc3)ccc2c1 | 16 µg/mL (≈ 41.7 µM) |  | 16 µg/mL (≈ 41.7 µM) |  | 
NC(=O)c1ccc(-n2nc(C(F)(F)F)cc2-c2ccc(-c3ccccc3)cc2)cc1 | 8 µg/mL (≈ 19.6 µM) |  | 16 µg/mL (≈ 39.3 µM) |  | 
